Test results published in ChEMBL document CHEMBL4184106, “Discovering alkylamide derivatives of bexarotene as new therapeutic agents against triple-negative breast cancer” (Bioorg Med Chem Lett, 2018).
Calls of active or inactive are those of the source. The calls are words filed in the database; no cut-off is given here.

Key:
[1] = test system: MCF7; experiment: Inhibition of mammosphere formation in human MCF7 cells assessed as ratio of C-Myc to beta actin level at 5 uM by Western blot analysis (Rvb= 1); type: functional
Outline: (§1)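 Post-treatment cell lysates were probed by Western blot for CSC markers, with β-actin as the loading control. Band densitometry was normalized to DMSO-treated samples.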

[2] = test system: MCF7; experiment: Cytotoxicity against human MCF7 cells assessed as reduction in cell viability at 5 uM by MTT assay; type: functional
[3] = test system: MDA-MB-231; experiment: Cytotoxicity against human MDA-MB-231 cells assessed as reduction in cell viability at 5 uM by MTT assay; type: functional
[4] = test system: BT-549; experiment: Cytotoxicity against human BT549 cells assessed as reduction in cell viability at 5 uM by MTT assay; type: functional
[5] = test system: MDA-MB-231; experiment: Cytotoxicity against human MDA-MB-231 cells assessed as reduction in cell viability by MTT assay; type: functional, cell-based
[6] = test system: BT-549; experiment: Cytotoxicity against human BT549 cells assessed as reduction in cell viability by MTT assay; type: functional, cell-based
[7] = test system: MCF-10A; experiment: Cytotoxicity against human MCF10A cells assessed as reduction in cell viability by MTT assay; type: cell-based
[8] = test system: MDA-MB-231; experiment: Induction of apoptosis in human MDA-MB-231 cells assessed as ratio of cleaved caspase-3 to beta-actin level at 5 uM by western blot analysis (reference value: 1); type: functional
[9] = test system: BT-549; experiment: Induction of apoptosis in human BT549 cells assessed as ratio of cleaved caspase-3 to beta-actin level at 5 uM by western blot analysis (reference value: 1); type: functional
[10] = test system: MCF-10A; experiment: Induction of apoptosis in human MCF10A cells assessed as ratio of cleaved caspase-3 to beta-actin level at 5 uM by western blot analysis (reference value: 1); type: cell-based
[11] = test system: MCF7; experiment: Induction of apoptosis in human MCF7 cells assessed as ratio of cleaved caspase-3 to beta-actin level at 5 uM by western blot analysis (reference value: 1); type: functional
[12] = test system: MDA-MB-231; experiment: Induction of apoptosis in human MDA-MB-231 cells assessed as ratio of cleaved caspase-8 to beta-actin level at 5 uM by western blot analysis (reference value: 1); type: functional
[13] = test system: BT-549; experiment: Induction of apoptosis in human BT549 cells assessed as ratio of cleaved caspase-8 to beta-actin level at 5 uM by western blot analysis (reference value: 1); type: functional
[14] = test system: MCF-10A; experiment: Induction of apoptosis in human MCF10A cells assessed as ratio of cleaved caspase-8 to beta-actin level at 5 uM by western blot analysis (reference value: 1); type: cell-based
[15] = test system: MCF7; experiment: Induction of apoptosis in human MCF7 cells assessed as ratio of cleaved caspase-8 to beta-actin level at 5 uM by western blot analysis (reference value: 1); type: functional
[16] = test system: MDA-MB-231; experiment: Induction of apoptosis in human MDA-MB-231 cells assessed as ratio of cleaved caspase-9 to beta-actin level at 5 uM by western blot analysis (reference value: 1); type: functional
[17] = test system: BT-549; experiment: Induction of apoptosis in human BT549 cells assessed as ratio of cleaved caspase-9 to beta-actin level at 5 uM by western blot analysis (reference value: 1); type: functional
[18] = test system: MCF-10A; experiment: Induction of apoptosis in human MCF10A cells assessed as ratio of cleaved caspase-9 to beta-actin level at 5 uM by western blot analysis (reference value: 1); type: cell-based
[19] = test system: MCF7; experiment: Induction of apoptosis in human MCF7 cells assessed as ratio of cleaved caspase-9 to beta-actin level at 5 uM by western blot analysis (reference value: 1); type: functional
[20] = test system: MCF7; experiment: Inhibition of colony formation in human MCF7 cells at 5 uM supplemented with fresh medium containing compound every 3 to 4 days for 7 days by crystal violet staining based adherent cell colony-forming assay; type: functional
Outline: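 MCF-7 cells were plated for adherent colony formation and treated for 7 days. Colonies were counted at the end of treatment and normalized to untreated samples.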

[21] = test system: MDA-MB-231; experiment: Inhibition of colony formation in human MDA-MB-231 cells at 2 uM supplemented with fresh medium containing compound every 3 days for 10 days by microscopic method based soft agar colony formation assay relative to control; type: functional
[22] = test system: MDA-MB-231; experiment: Anti-migratory activity against human MDA-MB-231 cells assessed as reduction in wound closure at 2 uM up to 24 hrs by wound-healing assay; type: functional, cell-based
Outline: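 MDA-MB-231 monolayer was scratched to make a wound gap. Cells were treated alongside a DMSO vehicle control, and migration into the gap was imaged at 24 h.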

[23] = test system: MCF7; experiment: Inhibition of mammosphere formation in human MCF7 cells at 2 uM after 7 days by microscopic method; type: functional, cell-based
Outline: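 MCF-7 cells were grown under mammosphere-forming conditions with compound. Spheres 60 μm or larger were counted for quantitation.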

[24] = test system: MCF7; experiment: Down regulation of c-Myc expression in human MCF7 cells at 5 uM by Western blot analysis; type: functional
Outline: (§2)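 MCF-7 cells were treated and lysates probed by Western blot for CSC-related markers, with β-actin as loading control. Band densitometry was normalized to DMSO-treated samples.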

[25] = test system: MCF7; experiment: Down regulation of KLF4 expression in human MCF7 cells at 5 uM by Western blot analysis; type: functional; outline: as §2
[26] = test system: MCF7; experiment: Down regulation of Nanog expression in human MCF7 cells at 5 uM by Western blot analysis; type: functional; outline: as §2
[27] = test system: MCF7; experiment: Down regulation of Oct4A expression in human MCF7 cells at 5 uM by Western blot analysis; type: functional; outline: as §2
[28] = test system: MDA-MB-231; experiment: Down regulation of KLF4 expression in human MDA-MB-231 cells at 5 uM by Western blot analysis; type: functional
[29] = test system: MCF7; experiment: Inhibition of mammosphere formation in human MCF7 cells assessed as ratio of KLF4 to beta actin level at 5 uM by Western blot analysis (Rvb= 1); type: functional; outline: as §1
[30] = test system: MCF7; experiment: Inhibition of mammosphere formation in human MCF7 cells assessed as ratio of Nanog to beta actin level at 5 uM by Western blot analysis (Rvb= 1); type: functional; outline: as §1
[31] = test system: MCF7; experiment: Inhibition of mammosphere formation in human MCF7 cells assessed as ratio of Oct4A to beta actin level at 5 uM by Western blot analysis (Rvb= 1); type: functional; outline: as §1
[32] = test system: MCF7; experiment: Inhibition of mammosphere formation in human MCF7 cells assessed as ratio of Sox2 to beta actin level at 5 uM by Western blot analysis (Rvb= 1); type: functional; outline: as §1
[33] = test system: MDA-MB-231; experiment: Inhibition of mammosphere formation in human MDA-MB-231 cells assessed as ratio of C-Myc to beta actin level at 5 uM by Western blot analysis (Rvb= 1); type: functional; outline: as §1
[34] = test system: MDA-MB-231; experiment: Inhibition of mammosphere formation in human MDA-MB-231 cells assessed as ratio of KLF4 to beta actin level at 5 uM by Western blot analysis (Rvb= 1); type: functional; outline: as §1
[35] = test system: BT-549; experiment: Inhibition of mammosphere formation in human BT549 cells assessed as ratio of C-Myc to beta actin level at 5 uM by Western blot analysis (Rvb= 1); type: functional
[36] = test system: BT-549; experiment: Inhibition of mammosphere formation in human BT549 cells assessed as ratio of KLF4 to beta actin level at 5 uM by Western blot analysis (Rvb= 1); type: functional
[37] = test system: MDA-MB-231; experiment: Effect on epithelial-mesenchymal transition in human MDA-MB-231 cells assessed as ratio of E-cadherin to beta-actin level at 5 uM by Western blot analysis (reference value: 1); type: functional
[38] = test system: MDA-MB-231; experiment: Effect on epithelial-mesenchymal transition in human MDA-MB-231 cells assessed as ratio of vimentin to beta-actin level at 5 uM by Western blot analysis (reference value: 1); type: functional
[39] = test system: MDA-MB-231; experiment: Effect on epithelial-mesenchymal transition in human MDA-MB-231 cells assessed as ratio of slug to beta-actin level at 5 uM by Western blot analysis (reference value: 1); type: functional
[40] = test system: BT-549; experiment: Effect on epithelial-mesenchymal transition in human BT549 cells assessed as ratio of E-cadherin to beta-actin level at 5 uM by Western blot analysis (reference value: 1); type: functional
[41] = test system: BT-549; experiment: Effect on epithelial-mesenchymal transition in human BT549 cells assessed as ratio of vimentin to beta-actin level at 5 uM by Western blot analysis (reference value: 1); type: functional
[42] = test system: BT-549; experiment: Effect on epithelial-mesenchymal transition in human BT549 cells assessed as ratio of slug to beta-actin level at 5 uM by Western blot analysis (reference value: 1); type: functional

Work on `C=C(c1ccc(C(=O)NCCN(CC)CC)cc1)c1cc2c(cc1C)C(C)(C)CCC2(C)C` yielded a Ratio [1] of 0.7, an Activity [2] of 40% and an Activity [3] of 60%. The Activity [4] was 60%, the EC50 [5] was less than 10 µM and the EC50 [6] was less than 10 µM. For the same compound, the Activity [7] was “Non-Toxic”, the Ratio [8] was 1.3 and the Ratio [9] was 2.6. The Ratio [10] was 1.1, the Ratio [11] was 0.9 and the Ratio [12] was 1.5. For the same compound, the Ratio [13] was 2.1, the Ratio [14] was 1 and the Ratio [15] was 1. The Ratio [16] was 2.5, the Ratio [17] was 2.3 and the Ratio [18] was 1. The Ratio [19] was 1, the “inhibition (INH)” value [20] was 80% and the “inhibition (INH)” value [21] was 90%. The Activity [22] was “Active”, the inhibition [23] was “Active” and the Activity [24] was 10 - 30%. For the same compound, the Activity [25] was 10 - 30%, the Activity [26] was 20% and the Activity [27] was 50%. It also gave an Activity [28] of 50%, a Ratio [29] of 0.9 and a Ratio [30] of 0.8. For the same compound, the Ratio [31] was 0.5, the Ratio [32] was 0.9 and the Ratio [33] was 0.9. It also gave a Ratio [34] of 0.5, a Ratio [35] of 0.9 and a Ratio [36] of 0.5. The Ratio [37] was 1.9, the Ratio [38] was 0.4 and the Ratio [39] was 0.9. It also gave a Ratio [40] of 2.4, a Ratio [41] of 0.4 and a Ratio [42] of 0.4.
